Results pooled from the literature.
Cell line: MCF7
Read-out: cell growth or viability

N.N.[Cl][Pt][Cl]
IC50 (MTT; 48 h): 2000 nM

O=C(NCc1ccc(F)cc1)c1cn(Cc2ccc(F)cc2)c2ccc(Oc3ccccc3)cc2c1=O
IC50 (MTT; 48 h): 327000 nM

N.N.[Cl][Pt][Cl]
IC50 (MTT; 72 h): 61600 nM

O=C(NCc1ccc(C(F)(F)F)cc1)c1cn(Cc2ccc(Cl)cc2)c2ccc(Oc3ccccc3)cc2c1=O
IC50 (MTT; 48 h): 109000 nM

c1ccc([Se][Au]=[c]2n(C3CCCCC3)ccn2C2CCCCC2)cc1
IC50 (crystal violet): 1000 nM

O=C(NCc1ccc(Cl)cc1)c1cn(Cc2ccc(Cl)cc2)c2ccc(Oc3ccccc3)cc2c1=O
IC50 (MTT; 24 h): 481000 nM

CC(=O)c1c(C)c2cnc(Nc3ccc(C4CCN(CCS(C)(=O)=O)CC4)cn3)nc2n(C2CCCC2)c1=O
IC50 (ATP luminescence; 72 h): 143 nM

O=C(NCc1ccc(C(F)(F)F)cc1)c1cn(Cc2ccc(F)cc2)c2ccc(Oc3ccccc3)cc2c1=O
IC50 (MTT; 48 h): 183000 nM

CC[C@@]1(O)C(=O)OCc2c1cc1n(c2=O)Cc2cc3ccccc3nc2-1
IC50 (SRB; 48 h): 67 nM

C#CCn1c(C(=O)/C=C/c2ccc(F)cc2)nc2ccccc21
IC50 (LDH; 48 h): 2480 nM

CC(=O)N[C@H]1[C@@H](O[C@@H]2O[C@H](C[C@@H](O)[C@H]3O[C@@H](n4ccc(=O)[nH]c4=O)[C@H](O)[C@@H]3O)[C@H](O)[C@H](O)[C@H]2NC(=O)/C=C/CCCCCCCCCC(C)C)O[C@H](CO)[C@@H](O)[C@@H]1O
IC50 (WST-1): 520 nM

Cc1ccc(CNC(=O)c2cn(Cc3ccc(Cl)cc3)c3ccc(Oc4ccccc4)cc3c2=O)cc1
IC50 (MTT; 24 h): > 500000 nM

N.N.[Cl][Pt][Cl]
IC50 (MTT): 46100 nM

CC[C@H](C)[C@@H]([C@@H](CC(=O)N1CCC[C@H]1[C@H](OC)[C@@H](C)C(=O)N[C@H](C)[C@@H](O)c1ccccc1)OC)N(C)C(=O)[C@@H](NC(=O)[C@@H](NC)C(C)C)C(C)C
IC50 (CCK-8): 10.7 nM

COc1c(C)c2c(c(O)c1C/C=C(\C)CCC(=O)O)C(=O)OC2
IC50: 741 nM

Fc1ccc2c(-c3nc(Cc4ccccc4)cs3)nn(Cc3ccc(Cl)cc3Cl)c2c1
IC50 (48 h): 32900 nM
